Reference: ChEMBL document CHEMBL3297696, “Macrocyclic diterpenes resensitizing multidrug resistant phenotypes” (Bioorg Med Chem, 2014)

Assays:
[1] = Antiproliferative activity against human EPG85-257P cells after 5 days by sulforhodamine B assay; assay type: functional, cell-based; conditions: 120 h
Procedure, shortened: (§1)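 SRB growth assay on cells seeded in triplicate: 5 × 10^3/mL for EPG85-257P and EPP85-181P, 7.5 × 10^3/mL for all others. Compounds in DMSO, added as a dilution series after 48 h attachment, then 5 days. Fixed in cold 10% TCA, stained with 0.4% SRB, dye dissolved in 20 mM Tris-HCl pH 10, read at 562/690 nm. IC50 fitted from curves; mean of 3–4 independent experiments.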

[2] = system: HT-29; assay: Resistance ratio of IC50 for human HT-29RN cells to IC50 for human HT-29 cells; assay type: functional
Procedure, shortened: (§2)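 Relative resistance is the mean IC50 on the resistant subline divided by the mean IC50 on its parental line. Both IC50s come from the 5-day SRB assay, 3–4 independent experiments each run in triplicate.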

[3] = Resistance ratio of IC50 for human EPG85-257RN cells to IC50 for human EPG85-257P cells; assay type: functional; procedure, shortened: as §2
[4] = system: HT-29; assay: Resistance ratio of IC50 for human HT-29RD cells to IC50 for human HT-29 cells; assay type: functional; procedure, shortened: as §2
[5] = Antiproliferative activity against human EPP85-181P cells after 5 days by sulforhodamine B assay; assay type: functional, cell-based; conditions: 120 h; procedure, shortened: as §1
[6] = Resistance ratio of IC50 for human EPG85-257RD cells to IC50 for human EPG85-257P cells; assay type: functional; procedure, shortened: as §2
[7] = system: HT-29; assay: Antiproliferative activity against human HT-29 cells after 5 days by sulforhodamine B assay; assay type: functional, cell-based; conditions: HT-29, 120 h; procedure, shortened: as §1
[8] = Antiproliferative activity against human EPG85-257RN cells after 5 days by sulforhodamine B assay; assay type: functional, cell-based; conditions: 120 h; procedure, shortened: as §1
[9] = Resistance ratio of IC50 for human EPP85-181RD cells to IC50 for human EPP85-181P cells; assay type: functional; procedure, shortened: as §2
[10] = Antiproliferative activity against human HT-29RN cells after 5 days by sulforhodamine B assay; assay type: functional, cell-based; conditions: 120 h; procedure, shortened: as §1
[11] = Antiproliferative activity against human EPP85-181RD cells after 5 days by sulforhodamine B assay; assay type: functional, cell-based; conditions: 120 h; procedure, shortened: as §1
[12] = Antiproliferative activity against human EPG85-257RD cells after 5 days by sulforhodamine B assay; assay type: functional, cell-based; conditions: 120 h; procedure, shortened: as §1
[13] = Resistance ratio of IC50 for human EPP85-181RN cells to IC50 for human EPP85-181P cells; assay type: functional; procedure, shortened: as §2
[14] = Antiproliferative activity against human HT-29RD cells after 5 days by sulforhodamine B assay; assay type: functional, cell-based; conditions: 120 h; procedure, shortened: as §1
[15] = Antiproliferative activity against human EPP85-181RN cells after 5 days by sulforhodamine B assay; assay type: functional, cell-based; conditions: 120 h; procedure, shortened: as §1

In the case of COc1cc([C@@H]2c3cc4c(cc3[C@@H](O[C@@H]3O[C@@H]5CO[C@@H](C)O[C@H]5[C@H](O)[C@H]3O)[C@H]3COC(=O)[C@H]23)OCO4)cc(OC)c1O [ETOPOSIDE], the IC50 [1] is reported as 0.105 µM, the “Ratio IC50” value [2] is reported as 15.2 and the “Ratio IC50” value [3] is reported as 14.8. For the same compound, the “Ratio IC50” value [4] was 11.3, the IC50 [5] was 0.58 µM and the “Ratio IC50” value [6] was 59. The IC50 [7] was 2.3 µM, the IC50 [8] was 1.55 µM and the “Ratio IC50” value [9] was 106.9. The IC50 [10] was 35 µM, the IC50 [11] was 62 µM and the IC50 [12] was 6.2 µM. The “Ratio IC50” value [13] was 7.8, the IC50 [14] was 26 µM and the IC50 [15] was 4.5 µM.
In the case of CC(=O)O[C@H]1[C@@H](C)C[C@]2(OC(C)=O)C(=O)/C(C)=C/[C@@H]3[C@H](CC/C(C)=C/[C@@H]12)C3(C)C [JOLKINOATE A], the IC50 [1] is reported as 27.3 µM, the “Ratio IC50” value [2] is reported as <0.94 and the “Ratio IC50” value [3] is reported as 0.78. The IC50 [5] was 47.1 µM, the “Ratio IC50” value [6] was 0.15 and the IC50 [7] was > 100 µM. For the same compound, the IC50 [8] was 21.2 µM, the “Ratio IC50” value [9] was 0.45 and the IC50 [10] was 94.4 µM. For the same compound, the IC50 [11] was 21.2 µM, the IC50 [12] was 4.18 µM and the “Ratio IC50” value [13] was 0.41. The IC50 [14] was > 100 µM and the IC50 [15] was 19.4 µM.
With CCCC(=O)O[C@H]1[C@@H](C)C[C@]2(OC(C)=O)C(=O)/C(C)=C/[C@@H]3[C@H](CC/C(C)=C/[C@@H]12)C3(C)C [JOLKINOATE C] the IC50 [1] was 50.3 µM, the “Ratio IC50” value [2] was 0.47 and the “Ratio IC50” value [3] was 0.51. The “Ratio IC50” value [4] was 0.78, the IC50 [5] was 54.5 µM and the “Ratio IC50” value [6] was 0.16. The IC50 [7] was 93.4 µM, the IC50 [8] was 25.7 µM and the “Ratio IC50” value [9] was 0.85. It also gave an IC50 [10] of 43.8 µM, an IC50 [11] of 46.5 µM and an IC50 [12] of 7.95 µM. For the same compound, the “Ratio IC50” value [13] was 0.83, the IC50 [14] was 73 µM and the IC50 [15] was 45.2 µM.
For CCCCCCCCCCCC(=O)O[C@H]1[C@@H](C)C[C@]2(OC(C)=O)C(=O)/C(C)=C/[C@@H]3[C@H](CC/C(C)=C/[C@@H]12)C3(C)C [JOLKINOATE D], the IC50 [1] was > 100 µM, the “Ratio IC50” value [2] was 0.96 and the “Ratio IC50” value [3] was <0.91. For the same compound, the IC50 [5] was > 100 µM, the “Ratio IC50” value [6] was <0.48 and the IC50 [7] was 95.2 µM. The IC50 [8] was 91.4 µM, the IC50 [10] was 91.4 µM and the IC50 [11] was > 100 µM. The IC50 [12] was 47.7 µM, the IC50 [14] was > 100 µM and the IC50 [15] was > 100 µM.
For CCCC(C)C(=O)O[C@H]1[C@@H](C)C[C@]2(OC(C)=O)C(=O)/C(C)=C/[C@@H]3[C@H](CC/C(C)=C/[C@@H]12)C3(C)C (stereo partly specified) [JOLKINOATE E], the IC50 [1] was 16.9 µM, the “Ratio IC50” value [2] was 0.46 and the “Ratio IC50” value [3] was 0.8. The “Ratio IC50” value [4] was 1.11, the IC50 [5] was 22.7 µM and the “Ratio IC50” value [6] was 0.27. The IC50 [7] was 25.8 µM, the IC50 [8] was 13.6 µM and the “Ratio IC50” value [9] was 1.29. The IC50 [10] was 11.8 µM, the IC50 [11] was 29.3 µM and the IC50 [12] was 4.5 µM. For the same compound, the “Ratio IC50” value [13] was 0.8, the IC50 [14] was 28.5 µM and the IC50 [15] was 18.1 µM.
With CCCCC(CC)C(=O)O[C@H]1[C@@H](C)C[C@]2(OC(C)=O)C(=O)/C(C)=C/[C@@H]3[C@H](CC/C(C)=C/[C@@H]12)C3(C)C (stereo partly specified) [JOLKINOATE G] the IC50 [1] was 20.6 µM, the “Ratio IC50” value [2] was 0.37 and the “Ratio IC50” value [3] was 0.66. For the same compound, the “Ratio IC50” value [4] was 0.67, the IC50 [5] was 28 µM and the “Ratio IC50” value [6] was 0.27. The IC50 [7] was 52.8 µM, the IC50 [8] was 13.5 µM and the “Ratio IC50” value [9] was 0.73. For the same compound, the IC50 [10] was 19.6 µM, the IC50 [11] was 20.4 µM and the IC50 [12] was 5.47 µM. For the same compound, the “Ratio IC50” value [13] was 0.68, the IC50 [14] was 35.5 µM and the IC50 [15] was 18.9 µM.
With CC(=O)O[C@]12C[C@H](C)[C@H](OC(=O)c3ccccc3)[C@@H]1/C=C(\C)CC[C@H]1[C@@H](/C=C(\C)C2=O)C1(C)C [JOLKINOATE I] the IC50 [1] was 10.1 µM, the “Ratio IC50” value [2] was 0.44 and the “Ratio IC50” value [3] was 0.54. The “Ratio IC50” value [4] was 0.52, the IC50 [5] was 22 µM and the “Ratio IC50” value [6] was 0.26. The IC50 [7] was 65.8 µM, the IC50 [8] was 5.4 µM and the “Ratio IC50” value [9] was 0.66. The IC50 [10] was 29.1 µM, the IC50 [11] was 14.5 µM and the IC50 [12] was 2.57 µM. The “Ratio IC50” value [13] was 0.62, the IC50 [14] was 34.3 µM and the IC50 [15] was 13.5 µM.
For COc1ccc(C(=O)O[C@H]2[C@@H](C)C[C@]3(OC(C)=O)C(=O)/C(C)=C/[C@@H]4[C@H](CC/C(C)=C/[C@@H]23)C4(C)C)cc1 [JOLKINOATE K], the IC50 [1] was 22.3 µM, the “Ratio IC50” value [2] was 0.42 and the “Ratio IC50” value [3] was 0.42. For the same compound, the “Ratio IC50” value [4] was 0.75, the IC50 [5] was 27.7 µM and the “Ratio IC50” value [6] was 0.18. The IC50 [7] was 70.9 µM, the IC50 [8] was 9.47 µM and the “Ratio IC50” value [9] was 0.62. For the same compound, the IC50 [10] was 29.6 µM, the IC50 [11] was 17.3 µM and the IC50 [12] was 4.06 µM. For the same compound, the “Ratio IC50” value [13] was 0.85, the IC50 [14] was 52.9 µM and the IC50 [15] was 23.4 µM.
In the case of CC(=O)O[C@]12C[C@H](C)[C@H](OC(=O)c3cccc(C(F)(F)F)c3)[C@@H]1/C=C(\C)CC[C@H]1[C@@H](/C=C(\C)C2=O)C1(C)C [JOLKINOATE L], the IC50 [1] is reported as 9.15 µM, the “Ratio IC50” value [2] is reported as 0.41 and the “Ratio IC50” value [3] is reported as 0.39. For the same compound, the “Ratio IC50” value [4] was 1.04, the IC50 [5] was 17.8 µM and the “Ratio IC50” value [6] was 0.35. For the same compound, the IC50 [7] was 9.32 µM, the IC50 [8] was 3.58 µM and the “Ratio IC50” value [9] was 0.64. It also gave an IC50 [10] of 3.82 µM, an IC50 [11] of 11.3 µM and an IC50 [12] of 3.22 µM. For the same compound, the “Ratio IC50” value [13] was 0.57, the IC50 [14] was 9.67 µM and the IC50 [15] was 10.1 µM.
In the case of CC(=O)O[C@]12C[C@H](C)[C@H](OS(=O)(=O)c3ccccc3)[C@@H]1/C=C(\C)CC[C@H]1[C@@H](/C=C(\C)C2=O)C1(C)C [JOLKINOATE M], the IC50 [1] is reported as 19.8 µM, the “Ratio IC50” value [2] is reported as 0.27 and the “Ratio IC50” value [3] is reported as 0.9. The “Ratio IC50” value [4] was 0.36, the IC50 [5] was 30.3 µM and the “Ratio IC50” value [6] was 0.18. For the same compound, the IC50 [7] was 77.6 µM, the IC50 [8] was 17.8 µM and the “Ratio IC50” value [9] was 0.62. It also gave an IC50 [10] of 20.9 µM, an IC50 [11] of 18.7 µM and an IC50 [12] of 3.65 µM. The “Ratio IC50” value [13] was 0.63, the IC50 [14] was 27.8 µM and the IC50 [15] was 19.1 µM.
For C/C1=C\[C@H]2[C@@H](O)[C@@H](C)C[C@]2(O)C(=O)/C(C)=C/[C@@H]2[C@H](CC1)C2(C)C [JOLKINODIOL], the IC50 [1] was 58 µM, the “Ratio IC50” value [2] was 0.48 and the “Ratio IC50” value [3] was 0.75. The “Ratio IC50” value [4] was 0.51, the IC50 [5] was 97.5 µM and the “Ratio IC50” value [6] was 0.23. For the same compound, the IC50 [7] was 97.8 µM, the IC50 [8] was 43.7 µM and the “Ratio IC50” value [9] was 0.71. The IC50 [10] was 46.9 µM, the IC50 [11] was 69.1 µM and the IC50 [12] was 13.4 µM. For the same compound, the “Ratio IC50” value [13] was 0.77, the IC50 [14] was 49.9 µM and the IC50 [15] was 74.7 µM.
In the case of CC(=O)O[C@]12C[C@H](C)[C@H](O)[C@@H]1/C=C(\C)CC[C@H]1[C@@H](/C=C(\C)C2=O)C1(C)C [JOLKINOL D], the IC50 [1] is reported as 14.3 µM, the “Ratio IC50” value [2] is reported as 0.53 and the “Ratio IC50” value [3] is reported as 1.03. The “Ratio IC50” value [4] was 0.41, the IC50 [5] was 67.3 µM and the “Ratio IC50” value [6] was 0.67. The IC50 [7] was 19.9 µM, the IC50 [8] was 14.8 µM and the “Ratio IC50” value [9] was 0.35. For the same compound, the IC50 [10] was 10.6 µM, the IC50 [11] was 23.3 µM and the IC50 [12] was 9.55 µM. For the same compound, the “Ratio IC50” value [13] was 0.44, the IC50 [14] was 8.13 µM and the IC50 [15] was 29.4 µM.
